In ChEMBL document CHEMBL2407056, “3-(Oxazolo[4,5-b]pyridin-2-yl)anilides as a novel class of potent inhibitors for the kinetoplastid Trypanosoma brucei, the causative agent for human African trypanosomiasis” (Eur J Med Chem, 2013):
Converted amounts (≈) assume the structure as drawn.

Columns and labels:
[1] = Kinetic solubility of the compound in phosphate buffer at pH 2 by nephelometry; assay type: physicochemical; conditions: read-out: Kinetic_solubility
[2] = system: Trypanosoma brucei rhodesiense; assay: Antitrypanosomal activity against Trypanosoma brucei rhodesiense STIB 900 bloodstream form after 70 hrs by Alamar blue assay; assay type: functional, organism-based; conditions: STIB 900, 70 h
Method in brief: (§1)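 Bloodstream forms (4×10³/well) in MEM with 25 mM HEPES, extra glucose, non-essential amino acids, 0.2 mM 2-mercaptoethanol, 1 mM pyruvate and 15% heat-inactivated horse serum. Eleven 3-fold dilutions from 100 to 0.002 µg/mL, 70 h at 37 °C/5% CO2; Alamar Blue 2 h, fluorescence at ex 536/em 588 nm; IC50 by linear regression; melarsoprol control. SI relative to L6 cells.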

[3] = system: Plasmodium falciparum; assay: Antimicrobial activity against Plasmodium falciparum NF54 infected in human RBC after 48 hrs by [3H]hypoxanthine incorporation assay; assay type: functional, organism-based
Method in brief: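 Erythrocytic stage, drug-sensitive strain, in hypoxanthine-free RPMI 1640 with HEPES, NaHCO3, neomycin, Albumax, human A+ red cells at 2.5% haematocrit, 0.3% parasitaemia. Eleven 3-fold dilutions from 100 to 0.002 µg/mL; 37 °C, 4% CO2/3% O2/93% N2. ³H-hypoxanthine added at 48 h, further 24 h, then harvested and scintillation-counted. IC50 by linear regression; chloroquine control.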

[4] = Half life in human liver microsomes at 1 uM by LC-MS analysis; assay type: ADME, Microsome
Method in brief: (§2)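 Compound at 1 µM final (1 in 500 dilution of stock) incubated at 37 °C with human liver microsomes in 0.1 M phosphate buffer pH 7.4, 0.4 mg/mL protein. First-order depletion rate from exponential decay fit used to derive in vitro CLint and half-life; predicted hepatic extraction ratio from scaled CLint with liver blood flow 20.7 mL/min/kg.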

[5] = Selectivity index, ratio of IC50 for HEK293 cells to IC50 for Trypanosoma brucei brucei 427 bloodstream form; assay type: toxicity, cell-based; conditions: human, read-out: Ratio IC50
Method in brief: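 HEK293 cells (55 µL of 72,727 cells/mL in DMEM + 10% FCS) in 384-well plates, 24 h at 37 °C/5% CO2. Drug diluted 1:21 from DMSO, final 83.34 to 0.0004 µM, 48 h. […] SI relative to T. b. brucei.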

[6] = Kinetic solubility of the compound in phosphate buffer at pH 6.5 by nephelometry; assay type: physicochemical; conditions: read-out: Kinetic_solubility
Method in brief: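 DMSO stocks spiked into pH 6.5 phosphate buffer or 0.01 M HCl (about pH 2.0), final DMSO 1% (v/v). Solubility range determined by nephelometry.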

[7] = Partition coefficient, log D of the compound at pH 7.4 by HPLC analysis; assay type: physicochemical; conditions: octanol/water
Method in brief: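 Chromatographic gradient HPLC: mobile phase 50 mM ammonium acetate pH 7.4 (or ammonium formate pH 3.0) with an acetonitrile gradient of 0–100% over 10 min; UV detection at 220 and 254 nm.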

[8] = system: Leishmania donovani; assay: Antimicrobial activity against Leishmania donovani MHOM/ET/67/L82 amastigote form after 70 hrs by Alamar blue assay; assay type: functional, organism-based; conditions: MHOM/ET/67/L82, 70 h
Method in brief: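 Axenic amastigotes grown at 37 °C in SM medium pH 5.4 with 10% heat-inactivated FBS, 5% CO2; 10⁵ parasites per well exposed to eleven 3-fold dilutions (100 to 0.002 µg/mL) for 70 h. Alamar Blue (resazurin) added for 2–4 h, fluorescence read at ex 536/em 588 nm. IC50 by linear regression from sigmoidal curves; miltefosine control.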

[9] = Selectivity index, ratio of IC50 for rat L6 cells to IC50 for Trypanosoma brucei rhodesiense STIB 900 bloodstream form; assay type: toxicity, cell-based; conditions: read-out: Ratio IC50; method in brief: as §1
[10] = Intrinsic clearance in human liver microsomes at 1 uM after 60 mins by LC-MS analysis; assay type: ADME, Microsome; conditions: read-out: CLH; method in brief: as §2
[11] = system: Trypanosoma brucei brucei; assay: Antitrypanosomal activity against Trypanosoma brucei brucei 427 bloodstream form after 48 hrs by Alamar blue assay; assay type: functional, organism-based; conditions: Trypanosoma brucei, 427, 48 h
Method in brief: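 Bloodstream parasites in 384-well plates, 24 h preincubation at 37 °C/5% CO2. DMSO dilutions diluted 1:21 in DMEM and added to give final 41.67 to 0.0004 µM; 48 h incubation. 70% Alamar Blue in HMI-9 + 10% FCS added, 2 h at 37 °C then 22 h at room temperature; read at ex 535/em 590 nm.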

[12] = system: Trypanosoma cruzi; assay: Antitrypanosomal activity against Trypanosoma cruzi Tulahuen C2C4 amastigotes infected in rat L6 cells after 96 hrs by beta-galactosidase reporter gene assay; assay type: functional, organism-based; conditions: Tulahuen C2C4, L6, 96 h
Method in brief: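 L-6 cells (2000/well, RPMI 1640 + 10% FBS, 2 mM L-glutamine) infected after 24 h with 5000 LacZ-expressing trypomastigotes. At 48 h the medium was replaced with eleven 3-fold drug dilutions (100 to 0.002 µg/mL). After 96 h, CPRG/Nonidet substrate added, colour read at 540 nm after 2–6 h. IC50 by linear regression from sigmoidal curves; benznidazole control.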

[13] = system: L6; assay: Cytotoxicity against rat L6 cells after 70 hrs by Alamar blue assay; assay type: cell-based; conditions: L6, 70 h
Method in brief: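 4000 L-6 cells per well in RPMI 1640 with L-glutamine and 10% FBS. Eleven 3-fold dilutions from 100 to 0.002 µg/mL for 70 h; Alamar Blue 2 h, fluorescence at ex 536/em 588 nm. IC50 by linear regression from sigmoidal curves; podophyllotoxin control.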

[14] = Selectivity index, ratio of IC50 for rat L6 cells to IC50 for Trypanosoma cruzi Tulahuen C2C4 amastigote stage; assay type: toxicity, cell-based; conditions: read-out: Ratio IC50
[15] = system: Leishmania donovani; assay: Antimicrobial activity against Leishmania donovani amastigote form infected in mouse peritoneal macrophage after 96 hrs by Giemsa staining method; assay type: functional, organism-based
Method in brief: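 Mouse peritoneal macrophages (4×10⁴/well, RPMI 1640 + 10% heat-inactivated FBS) infected after 24 h with 1.2×10⁵ axenic amastigotes; free parasites removed at 4 h, drug dilutions added next day. After 96 h, methanol fixation and 10% Giemsa staining; infected and non-infected macrophages counted, % reduction in parasite burden vs controls, IC50 by linear regression; miltefosine control.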

Row | Compound | solubility kinetic [1] | IC50 [2] | IC50 [3] | half-life at 1 µM [4] | selectivity ratio [5] | solubility kinetic [6] | logD [7] | IC50 [8] | selectivity ratio [9] | microsomal CLint at 1 µM [10] | IC50 [11] | IC50 [12] | IC50 [13] | selectivity ratio [14] | IC50 [15]
1 | O=C(Nc1ccc(Cl)c(-c2nc3ncccc3o2)c1)c1ccco1 | 1.6 µg/mL (≈ 4.71 µM) | 590 nM | 7800 nM | 7 min | > 345 | 1.6 µg/mL (≈ 4.71 µM) | 2.7 | 1800 nM | 39 | 258 µL/min/mg | 220 nM | 230 nM | 23000 nM | 99 | 
2 | O=C(Nc1ccc(Cl)c(-c2nc3ncccc3o2)c1)c1ccoc1 |  | 91 nM | 4900 nM |  | 160 |  |  | 340 nM | > 700 |  | 300 nM | 260 nM | 65000 nM |  | 12000 nM
